# In article PMC2793091 (Biochemistry, 2009):
# Like-named read-outs stand apart in the source and are kept apart here.
# Key:
# [1] = pH 10
# VAChT = details: cited from earlier work
# [2] = Solubility in binding buffers at different pH
# [3] = tested on: postnuclear supernatant from cells not transfected with VAChT; type: binding, rat; details: five nM [3H]vesamicol
# Method in brief: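 Postnuclear supernatant (1500g, 10 min) from untransfected PC12^A123.7 cells, in sucrose/HEPES/DTT buffer pH 7.4. 20 μg protein mixed with iso-osmolal MES/HEPES/AMPSO pH buffer. Started with [³H]vesamicol in potassium tartrate/HEPES/DTT buffer; 10 min, 23°. pH measured just before filtration. Two portions filtered, washed with ice-cold buffer containing 5 μM (±)-vesamicol, scintillation-counted, averaged. Nonspecific binding measured with 5 μM (±)-vesamicol.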
# [4] = titration of (±)-vesamicol absorbance at 263 nm; cited from earlier work
# sigma 2 receptors = details: cited from earlier work
# sigma 1 receptors = details: cited from earlier work
compound,measurement,setting,value
"Nc1cccc2c1CC(N1CCC(c3ccccc3)CC1)C(O)C2 (racemic) [(±)-ABV, (±)-aminobenzovesamicol]",solubility,[1],soluble
same,potency relative to (±)-vesamicol,VAChT,about 1000 fold
(±)-trans-2-(4-phenylpiperidino)cyclohexanol [(±)-vesamicol],solubility,"[2]; 200 μM, pH 10 (data not shown)",not soluble
same,solubility,"[2]; 1 mM, acidic and neutral pH",soluble
(−)-[^3H]trans-2-(4-phenylpiperidino)cyclohexanol [[^3H]vesamicol],"""specific-nonspecific"" binding",[3]; high pH,~ 0.4 pmol/mg
same,"""specific-nonspecific"" binding",[3]; low pH,essentially no
same,pKaves (protonated vesamicol),[4],9.0 ± 0.1
(−)-trans-2-(4-phenylpiperidino)cyclohexanol [(−)-vesamicol],affinity relative to VAChT,sigma 2 receptors,only somewhat less than for VAChT
same,pKaves (protonated vesamicol),[4],9.0 ± 0.1
same,affinity relative to VAChT,sigma 1 receptors,only somewhat less than for VAChT
